The source of these data is PMC9352467 (Neoplasia (New York, N.Y.), 2022).

Structures are written as SMILES. Marks after values point to notes of the source that are not given here.

For one data set, the system named is HCT-116 and RKO cells. Description: Western blotting of neddylation, CRLs substrates and DNA damage markers. In kind it is cell-based, Human. To be noted: 24 h. In outline: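 HCT-116 and RKO cells were treated with test compound or a reference NAE inhibitor; DNA damage markers (γH2AX, p-Chk1 Ser317, p-Chk2 T68) were read after 24 h. Lysis was in SDS buffer (50 mM Tris-HCl pH 6.8, 2% SDS, 100 mM DTT) with 10 min boiling. Lysates were run on 10% gels at 150 V for 1 h, blocked in 5% milk/TBST, and probed with primaries at 1:1000 and HRP secondaries. Three repeats.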

For a further data set, the system named is THP-1. Description: Cell viability assay. To be noted: Homo sapiens, THP-1, 72 h, read-out: IC50 (mean ± SD). The data set is classed as cell-based.
For a further data set, the system named is MV-4-11. Nature of the data set: Cell viability assay. The data set is classed as cell-based. To be noted: Homo sapiens, MV4-11, 72 h, read-out: IC50 (mean ± SD).
A further data set has as its system Jurkat, Clone E6-1. Description: Cell viability assay. To be noted: Homo sapiens, 72 h, read-out: IC50 (mean ± SD). In kind it is cell-based.
The next data set has as its system NOMO-1. Description: Cell viability assay. In kind it is cell-based. To be noted: Homo sapiens, NOMO-1, 72 h, read-out: IC50 (mean ± SD).
Another data set concerns KG-1. Description: Cell viability assay. The data set is classed as cell-based. To be noted: Homo sapiens, KG-1, 72 h, read-out: IC50 (mean ± SD).
The next data set relates to SW48. Nature of the data set: Cell viability assay. The data set is classed as cell-based. To be noted: Homo sapiens, SW48, 72 h, read-out: IC50 (mean ± SD).
For a further data set, the system named is COLO 205. Description: Cell viability assay. The data set is classed as cell-based. To be noted: Homo sapiens, COLO 205, 72 h, read-out: IC50 (mean ± SD).
A further data set has as its system HCT-116. Nature of the data set: Cell viability assay. In kind it is cell-based, Human.
Another data set has as its system HT-29. Nature of the data set: Cell viability assay. In kind it is cell-based. To be noted: Homo sapiens, HT-29, 72 h, read-out: IC50 (mean ± SD).
The next data set concerns RKO. Nature of the data set: Cell viability assay. In kind it is cell-based, Human.
The test system of the next data set is HCT 15. Nature of the data set: Cell viability assay. In kind it is cell-based. To be noted: Homo sapiens, HCT-15, 72 h, read-out: IC50 (mean ± SD).
The next data set concerns SW480. Description: Cell viability assay. The data set is classed as cell-based. To be noted: Homo sapiens, SW480, 72 h, read-out: IC50 (mean ± SD).
The next data set relates to SW620. Nature of the data set: Cell viability assay. In kind it is cell-based. To be noted: Homo sapiens, SW-620, 72 h, read-out: IC50 (mean ± SD).
A further data set deals with Capan-1. Nature of the data set: Cell viability assay. To be noted: Homo sapiens, CAPAN-1, 72 h, read-out: IC50 (mean ± SD). In kind it is cell-based.
In a further data set the test system is MIA PaCa-2. Nature of the data set: Cell viability assay. In kind it is cell-based. To be noted: Homo sapiens, MIA PaCa-2, 72 h, read-out: IC50 (mean ± SD).
A further data set relates to SUIT-2. Description: Cell viability assay. In kind it is cell-based. To be noted: Homo sapiens, SUIT-2, 72 h, read-out: IC50 (mean ± SD).
The test system of the next data set is Panc 02.03. Description: Cell viability assay. To be noted: Homo sapiens, Panc 02.03, 72 h, read-out: IC50 (mean ± SD). The data set is classed as cell-based.
In a further data set the test system is HGC-27. Nature of the data set: Cell viability assay. The data set is classed as cell-based. To be noted: Homo sapiens, HGC-27, 72 h, read-out: IC50 (mean ± SD).
The test system of another data set is NCI-N87. Description: Cell viability assay. To be noted: Homo sapiens, NCI-N87, 72 h, read-out: IC50 (mean ± SD). In kind it is cell-based.
Another data set concerns DU 145. Description: Cell viability assay. In kind it is cell-based. To be noted: Homo sapiens, DU-145, 72 h, read-out: IC50 (mean ± SD).
The next data set deals with LNCaP. Nature of the data set: Cell viability assay. The data set is classed as cell-based. To be noted: Homo sapiens, 72 h, read-out: IC50 (mean ± SD).
For a further data set, the system named is PC-3. Description: Cell viability assay. The data set is classed as cell-based. To be noted: Homo sapiens, PC-3, 72 h, read-out: IC50 (mean ± SD).
The subject of another data set is TOV-112D. Description: Cell viability assay. In kind it is cell-based. To be noted: Homo sapiens, TOV112D, 72 h, read-out: IC50 (mean ± SD).
Another data set concerns OVCAR-8. Description: Cell viability assay. The data set is classed as cell-based. To be noted: Homo sapiens, OVCAR-8, 72 h, read-out: IC50 (mean ± SD).
The subject of another data set is CHL-1. Nature of the data set: Cell viability assay. The data set is classed as cell-based. To be noted: Homo sapiens, CHL-1, 72 h, read-out: IC50 (mean ± SD).
The next data set relates to G-361. Nature of the data set: Cell viability assay. In kind it is cell-based. To be noted: Homo sapiens, G-361, 72 h, read-out: IC50 (mean ± SD).
The next data set deals with NCI-H226. Description: Cell viability assay. In kind it is cell-based. To be noted: Homo sapiens, NCI-H226, 72 h, read-out: IC50 (mean ± SD).
The subject of data set [1] is panel of 28 human cancer cell lines. Nature of the data set: Cell viability assay, whole panel. In kind it is cell-based. To be noted: 72 h, read-out: Average IC50 over the cell line panel.
Data set [2] can be described thus: Plasma pharmacokinetic studies. The data set is classed as in vivo, Sprague-Dawley (SD) rats. To be noted: male, Sprague-Dawley, rat, 3 mg/kg. In short, it runs like this:
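Male Sprague-Dawley rats (200–250 g) were fasted 12 h and dosed with test compound or reference at 1 mg/kg i.v. or 3 mg/kg p.o. The i.v. vehicle was DMSO/EtOH/PEG300/NaCl (5/5/40/50); the p.o. vehicle was DMSO/0.5% HPMC (5/95). Blood was sampled over time and assayed by LC/MS/MS. Three animals per time point; non-compartmental analysis.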

The conditions of data set [3]: 1 mg/kg i.v.; SD rats plasma; ref [25]; cited from earlier work.

As a reminder, the IC50 is the concentration needed to halve the response being measured. One may read the bioavailability as dose-corrected exposure relative to a reference, in per cent. The AUC(0-t) is the area under the concentration-time curve up to a stated or last time point. For orientation: Cmax means the maximum level reached in the sampled fluid or tissue. Usually Tmax stands for the time at which the peak concentration occurs. The half-life is the time in which the quantity being followed falls by half. Read a low half-life as rapid decline. Regarding `NS(=O)(=O)OC[C@@H]1C[C@@H](n2ccc3c(N[C@H]4CCc5ccccc54)ncnc32)C[C@@H]1O` [MLN4924], in the data set with HCT-116 and RKO cells, the “DNA damage (γH2AX levels)” value is recorded as “accumulation of DNA double-strand breaks”. The IC50 was 60.1 ± 32.2 nM in the data set on THP-1; 121 ± 1.79 nM with MV-4-11; 284 ± 95.6 nM in the data set on Jurkat, Clone E6-1; 627 ± 77.8 nM with NOMO-1; 936 ± 258 nM in the data set on KG-1; 79.5 ± 23.1 nM with SW48. In addition, the IC50 amounted to 54.2 ± 2.47 nM with COLO 205; 60.8 ± 11.7 nM in the data set on HCT-116 (Homo sapiens, HCT-116, 72 h, read-out: IC50 (mean ± SD)); 296 ± 32.3 nM in the data set on HT-29; 150 ± 26.4 nM with RKO (Homo sapiens, 72 h, read-out: IC50 (mean ± SD)); 294 ± 80.3 nM in the data set with HCT 15; 1090 ± 91.7 nM in the data set with SW480. Also, the IC50 is 5550 ± 2370 nM with SW620; 96.5 ± 10.1 nM in the data set on Capan-1; 109 ± 16.1 nM in the data set with MIA PaCa-2; 204 ± 29.1 nM with SUIT-2; 356 ± 39.1 nM with Panc 02.03; 98.5 ± 28.3 nM in the data set on HGC-27. The IC50 came out at 865 ± 77.5 nM in the data set with NCI-N87; 86.5 ± 15.1 nM in the data set on DU 145; 52.5 ± 13.4 nM with LNCaP; 2430 ± 1050 nM in the data set on PC-3; 229 ± 104 nM with TOV-112D; 541 ± 64.2 nM in the data set on OVCAR-8. Besides, the 50% inhibitory concentration (IC50) in the data set with CHL-1 was 320 ± 122 nM; with G-361 it was 1430 ± 684 nM; with NCI-H226, 1040 ± 624 nM; in data set [1], 647 nM. In [2] (oral), this molecule yielded a bioavailability of 12.4%. The same molecule returned an exposure AUC(0-t) in data set [2] (po) of 208 ng·h/mL. In [2] (po), this molecule yielded a peak concentration (Cmax) of 64 ng/mL. For the same molecule, in data set [2] (po), the Tmax amounted to 0.92 h. In addition, the half-life in data set [2] (po) was 5.5 h. The AUClast in [3] is given as 560^a ng*h/mL. Besides, the CL in data set [3] is listed as 29.70^a mL/min/kg. The T1/2 in [3] is listed as 0.71^a h. Further, the Vss_obs in data set [3] is recorded as 1783^a mL/kg.
Consider `CCOc1cccc(F)c1C#Cc1cn([C@@H]2O[C@H](CNS(N)(=O)=O)[C@@H](O)[C@H]2O)c2ncnc(N)c12` [TAS4464], for which the “sensitivity of cell proliferation” value with HCT-116 (HCT-116, Supplemental Figure 1b) is given as “profoundly sensitive”; in the data set with RKO (Supplemental Figure 1b), “profoundly sensitive”.
